Among the data in ChEMBL document CHEMBL2034815, “Synthesis and evaluation of N(1)-alkylindole-3-ylalkylammonium compounds as nicotinic acetylcholine receptor ligands” (Bioorg Med Chem, 2012) are Ki and Activity values, retold here.

The source made the active and inactive calls. The calls are words filed in the database; no cut-off is given here.

A short description of test [1]: Displacement of [3H]epibatidine from (alpha1)2beta1gammadelta nAChR in electric ray electroplax P1 membrane after 90 mins by liquid scintillation counting. Details: species or system Tetronarce californica. The method, boiled down: (§1)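 Rat forebrain P2, calf adrenal P1 or Torpedo californica electroplax P1 membranes (60 µg protein) with 0.5 nM (±)-[3H]epibatidine in HEPES-salt solution (15 mM HEPES, 120 mM NaCl, 5.4 mM KCl, 0.8 mM MgCl2, 1.8 mM CaCl2) at 22 °C. Run in duplicate. Nonspecific binding defined with 300 µM (−)-nicotine. Filtered on PEI-soaked GF/B filters. Ki derived from IC50 by Cheng-Prusoff, Kd 10 pM.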
(Loss of bound radioactivity is the signal in a displacement assay; it reports binding, not function.)

The nature of test [2]: Displacement of [3H]epibatidine from alpha4beta2* nAChR in Sprague-Dawley rat brain P2 membrane after 90 mins by liquid scintillation counting. The class given is tissue-based. The method, boiled down: as §1
A short description of test [3]: Displacement of [3H]epibatidine from alpha3beta4* nAChR in calf adrenal P1 membrane after 90 mins by liquid scintillation counting. The class given is cell membranes, Bos taurus. In short, it runs like this:
as §1

Test [4] is described as follows: Displacement of [3H]MLA from alpha7* nAChR in Sprague-Dawley rat brain P2 membrane after 180 mins by liquid scintillation counting.
Test [5] can be described thus: Displacement of [3H]MLA from alpha7* nAChR in rat brain membrane. The class given is cell membranes. In short, it runs like this: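 Rat brain crude P2 membranes in HEPES-salt solution (15 mM HEPES, 120 mM NaCl, 5.4 mM KCl, 0.8 mM MgCl2, 1.8 mM CaCl2), 22 °C, duplicates. [3H]MLA 2 nM final, 180 min; nonspecific binding with 1 µM MLA. GF/B filtration (1% PEI presoaked), scintillation counting. Nonlinear regression IC50; Ki by Cheng-Prusoff with Kd = 1 nM.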

For the next test, the species on record is Rattus norvegicus. The test can be described thus: Displacement of [3H]epibatidine from alpha4beta2* nAChR in Sprague-Dawley rat brain P2 membrane up to 50 uM after 90 mins by liquid scintillation counting. It counts as tissue-based.

What is called Ki is a dissociation constant, usually derived from enzyme kinetics or from competition with a known ligand. Low readings indicate higher affinity, high ones lower affinity. Regarding `CC(C)=CCn1cc(CC[N+](C)(C)C)c2ccc(Br)cc21`, the Ki is more than 10 µM in test [1], 0.412 µM in test [2], 5.33 µM in test [3] and 1.53 µM in test [4].

`CCCCCCCCn1cc(CCCN(C)C)c2ccccc21`: the Ki in test [2] and in test [3] was more than 10 µM each time.

Turning to `CNCCc1cn(C)c2ccccc12`, the Ki in test [2] and in test [3] was more than 10 µM throughout.

Regarding `CC(C)=CCn1cc(C[N+](C)(C)C)c2ccccc21`, the Ki is 0.435 µM in test [2], more than 10 µM in test [3] and more than 10 µM in test [4].

Consider `CC(C)=CCn1cc(CCN(C)C)c2ccccc21`, for which the Ki in test [2] was more than 10 µM; in test [3] it was 1.82 µM; in test [4] it was more than 10 µM.

Consider `CCCCCCCCn1c(C[N+](C)(C)C)cc2ccccc21`, for which the Ki in test [2], in test [3] and in test [4] was more than 10 µM each time.

In the case of `CNCCc1cn(CC=C(C)C)c2ccccc12`, the Ki in test [2], in test [3] and in test [4] was more than 10 µM in each case.

Regarding `CCCCCCCCCCCCn1cc(CCC[N+](C)(C)C)c2ccccc21`, the Ki in test [2], in test [3] and in test [4] was more than 10 µM in each case.

As for `CCCCCCCCn1cc(CC[N+](C)(C)C)c2ccccc21`, the Ki in test [2] was 0.527 µM; in test [3], more than 10 µM.

With `CN1CCC[C@H]1c1cccnc1` [NICOTINE], the Ki in test [2] came to 0.00085 µM; in test [3] it was 0.0753 µM; in test [4], 0.129 µM.

In the case of `CC(C)=CCn1cc(C[N+](C)(C)C)c2ccc(Br)cc21`, the Ki in test [2] is 0.203 µM; in test [3], more than 1 µM; in test [4] it was more than 1 µM.

As for `CCCCCCCCn1cc(C[N+](C)(C)C)c2ccccc21`, the Ki in test [2] is 0.706 µM; in test [3] it was 3.4 µM; in test [4], more than 5 µM.

Turning to `CCCCCCCCCCn1cc(CCC[N+](C)(C)C)c2ccccc21`, the Ki in test [2], in test [3] and in test [4] was more than 10 µM in each case.

Take `C=CCn1cc(CCNC)c2ccccc21`: the Ki in test [2] and in test [3] was more than 10 µM each time.

For the molecule `CCCCCCCCn1cc(CCC[N+](C)(C)C)c2ccccc21`, the Ki in test [2] is 0.243 µM; in test [3], more than 10 µM; in test [4] it was more than 1 µM.

Regarding `CC(C)=CCn1cc(CN(C)C)c2ccccc21`, the Ki in test [2] and in test [3] was more than 10 µM each time.

Take `CCCCCCCCn1cc(CN(C)C)c2ccccc21`: the Ki in test [2], in test [3] and in test [4] was more than 10 µM throughout.

`CCCCCCCCCCCCn1cc(CC[N+](C)(C)C)c2ccccc21`: the Ki in test [2] and in test [3] was more than 10 µM each time.

In the case of `CCCCCCCCCCCCn1cc(CCCN(C)C)c2ccccc21`, the Ki in test [2], in test [3] and in test [4] was more than 10 µM in each case.

`CCCCCCCCCCn1cc(C[N+](C)(C)C)c2ccccc21`: the Ki in test [2], in test [3] and in test [4] was more than 10 µM in each case.

On to `C=CCn1cc(CC[N+](C)(C)C)c2ccccc21`, for which the Ki in test [1] is more than 10 µM; in test [2], 0.517 µM; in test [3], 0.365 µM; in test [4] it was 6.8 µM.

As for `CNCCc1cn(CC=C(C)C)c2cc(Br)ccc12` [DEFORMYLFLUSTRABROMINE B], the Ki was 17 µM in test [5], more than 10 µM in test [2] and more than 10 µM in test [3]. In addition, the outcome in the test listed under Rattus norvegicus was inactive.

`CC(C)=CCn1cc(CC[N+](C)(C)C)c2ccccc21`: the Ki is 2.36 µM in test [1], 0.136 µM in test [2], 0.0939 µM in test [3] and 0.862 µM in test [4].

`CCCCCCCCn1c(CN(C)C)cc2ccccc21`: the inhibition constant (Ki) in test [2], in test [3] and in test [4] was more than 10 µM throughout.

Consider `CCCCCCCCCCn1cc(CN(C)C)c2ccccc21`, for which the Ki in test [2], in test [3] and in test [4] was more than 10 µM throughout.

With `CN(C)CCc1cn(C)c2ccccc12`, the Ki was more than 10 µM in test [2] and 3.68 µM in test [3].

As for `Cn1cc(CC[N+](C)(C)C)c2ccccc21`, the Ki was more than 10 µM in test [1], more than 10 µM in test [2], 2.01 µM in test [3] and more than 10 µM in test [4].

On to `CCCCCCCCCCCCn1cc(CCN(C)C)c2ccccc21`, for which the Ki in test [2] and in test [3] was more than 10 µM in each case.

In the case of `CCCCCCCCCCn1cc(CCN(C)C)c2ccccc21`, the Ki in test [2] and in test [3] was more than 10 µM throughout.

Turning to `CCCCCCCCCCCCn1cc(CN(C)C)c2ccccc21`, the Ki in test [2], in test [3] and in test [4] was more than 10 µM in each case.

Consider `CCCCCCCCCCn1cc(CC[N+](C)(C)C)c2ccccc21`, for which the Ki in test [2] and in test [3] was more than 10 µM throughout.

With `CCCCCCCCCCn1cc(CCCN(C)C)c2ccccc21`, the Ki in test [2], in test [3] and in test [4] was more than 10 µM each time.

Consider `CC(C)=CCn1cc(CN(C)C)c2ccc(Br)cc21`, for which the inhibition constant (Ki) in test [2] is 1.38 µM; in test [3], more than 10 µM.

Consider `CC(C)=CCn1cc(CC[N+]2(C)CCCC2)c2ccccc21`, for which the Ki in test [2] is more than 10 µM.

Take `C=CCn1cc(CCN(C)C)c2ccccc21`: the Ki in test [2] was more than 10 µM; in test [3] it was 2.85 µM; in test [4], more than 10 µM.

On to `CCCCCCCCCCCCn1cc(C[N+](C)(C)C)c2ccccc21`, for which the Ki in test [2], in test [3] and in test [4] was more than 10 µM throughout.

Take `CCCCCCCCn1cc(CCN(C)C)c2ccccc21`: the Ki in test [1], in test [2], in test [3] and in test [4] was more than 10 µM each time.
